{"data": "Published values gathered from unrelated publications", "ALK": "ALK tyrosine kinase receptor (ALK, Homo sapiens, UniProt Q9UM73)", "ALK C1156Y": "ALK tyrosine kinase receptor (ALK, Homo sapiens, UniProt Q9UM73, C1156Y)", "ALK L1196M": "ALK tyrosine kinase receptor (ALK, Homo sapiens, UniProt Q9UM73, L1196M)", "note": "Protocols differ between the studies behind these lines."}
{"Structure (SMILES)": "C[C@@H]1CN(c2ccc3ncc(-c4ccc5[nH]nc(C6CC6)c5c4)n3n2)C[C@H](C)O1", "target": "ALK", "effect on": "binding", "method": "competition with immobilised ligand", "tested at": "0.5 µM", "remaining binding [%]": 80}
{"Structure (SMILES)": "O=C(c1ccc(Nc2ncc(Cl)c(-c3cc4ccccc4s3)n2)cc1)N1CCC(N2CCCC2)CC1", "target": "ALK C1156Y", "effect on": "binding", "method": "competition with immobilised ligand", "tested at": "1 µM", "remaining binding [%]": 59}
{"Structure (SMILES)": "Cc1cnn2ncc(-c3ccnc(N(C)C)n3)c2c1", "target": "ALK C1156Y", "effect on": "binding", "tested at": "1 µM", "remaining binding [%]": 100}
{"Structure (SMILES)": "C[C@H](c1ccc(F)cc1)N(Cc1cccc(C(=O)O)c1)C(=O)c1cnc2ccccc2c1", "target": "ALK L1196M", "effect on": "cell-free assay", "method": "competition with immobilised ligand", "tested at": "1 µM", "remaining binding [%]": 76}
{"Structure (SMILES)": "COc1cnc(Nc2cccc(S(N)(=O)=O)c2)nc1N1CCN(c2ccccc2)CC1", "target": "ALK L1196M", "effect on": "binding", "method": "competition with immobilised ligand", "tested at": "1 µM", "remaining binding [%]": 100}
{"Structure (SMILES)": "CN(c1nccc(-c2cnn3ncccc23)n1)C1CC1", "target": "ALK L1196M", "effect on": "binding", "tested at": "1 µM", "remaining binding [%]": 100}
{"Structure (SMILES)": "CCN1CCN(Cc2ccc(C(=O)Nc3ccc(C)c(Oc4ccc5c(c4)CC(=O)N5)c3)cc2C(F)(F)F)CC1", "target": "ALK", "effect on": "binding", "method": "competition with immobilised ligand", "tested at": "1 µM", "remaining binding [%]": 100}
{"Structure (SMILES)": "O=C(NCC1CCOCC1)c1n[nH]cc1NC(=O)c1c(F)cccc1F", "target": "ALK C1156Y", "effect on": "binding", "method": "competition with immobilised ligand", "tested at": "1 µM", "remaining binding [%]": 99}
{"Structure (SMILES)": "CN(C)c1nccc(-c2cnn3ncccc23)n1", "target": "ALK L1196M", "effect on": "binding", "tested at": "1 µM", "remaining binding [%]": 100}
{"Structure (SMILES)": "C[C@@H](c1ccc(-n2cnc3c(N)ncnc32)cc1)N1CCc2nn(C)c(Cc3ccccc3)c2C1=O", "target": "ALK C1156Y", "effect on": "binding", "method": "competition with immobilised ligand", "tested at": "0.1 µM", "remaining binding [%]": 57}
{"Structure (SMILES)": "O=C(NCCCN1CCOCC1)c1ccc(Nc2ncc(Cl)c(-c3ccc(Cl)s3)n2)cc1", "target": "ALK L1196M", "effect on": "binding", "method": "competition with immobilised ligand", "tested at": "1 µM", "remaining binding [%]": 90}
{"Structure (SMILES)": "c1cncc(-c2cccc(Nc3nccc(NC4CCCCC4)n3)c2)c1", "target": "ALK", "effect on": "binding", "method": "competition with immobilised ligand", "tested at": "10 µM", "remaining binding [%]": 62}
{"Structure (SMILES)": "O=C(c1ccc(Nc2ncc(Cl)c(-c3ccc(Cl)s3)n2)cc1)N1CCC(N2CCCC2)CC1", "target": "ALK C1156Y", "effect on": "binding", "method": "competition with immobilised ligand", "tested at": "1 µM", "remaining binding [%]": 38}
{"Structure (SMILES)": "COc1ncc2cc3ccccc3nc2c1C#N", "target": "ALK L1196M", "effect on": "cell-free assay", "method": "competition with immobilised ligand", "tested at": "5 µM", "remaining binding [%]": 94}
{"Structure (SMILES)": "CN([C@@H]1CCc2c(CC(=O)O)c3cc(S(C)(=O)=O)ccc3n2C1)S(=O)(=O)c1ccc(F)cc1", "target": "ALK L1196M", "effect on": "cell-free assay", "method": "competition with immobilised ligand", "tested at": "1 µM", "remaining binding [%]": 89}
{"Structure (SMILES)": "CC1CCCN1c1nccc(-c2cnn3ncccc23)n1 (stereo not shown)", "target": "ALK", "effect on": "binding", "tested at": "1 µM", "remaining binding [%]": 69}
{"Structure (SMILES)": "O=C(Nc1c[nH]nc1C(=O)NC1CCNCC1)c1cc(F)cc(F)c1", "target": "ALK C1156Y", "effect on": "binding", "method": "competition with immobilised ligand", "tested at": "1 µM", "remaining binding [%]": 100}
{"Structure (SMILES)": "CN1CCN(c2ccc(Nc3nccc(-c4ccccc4)n3)cc2C(F)(F)F)CC1", "target": "ALK L1196M", "effect on": "binding", "tested at": "10 µM", "remaining binding [%]": 100}
{"Structure (SMILES)": "CN(C)c1nccc(-c2cnc3ncccn23)n1", "target": "ALK C1156Y", "effect on": "binding", "tested at": "1 µM", "remaining binding [%]": 82}
{"Structure (SMILES)": "Nc1ncc2c(n1)-c1c([nH]c3ccc(C#CC4CC4)cc13)CCCC2", "target": "ALK L1196M", "effect on": "binding", "method": "competition with immobilised ligand", "tested at": "1 µM", "remaining binding [%]": 86}
{"Structure (SMILES)": "COc1cnc(Nc2cccc(S(N)(=O)=O)c2)nc1N1CCN(c2ccccc2)C(=O)C1", "target": "ALK", "effect on": "binding", "method": "competition with immobilised ligand", "tested at": "1 µM", "remaining binding [%]": 100}
{"Structure (SMILES)": "CCOC(=O)c1cc2cc(-c3cc(C(=O)NCc4ccc(C(=O)O)cc4)nn3C)ccc2[nH]1", "target": "ALK L1196M", "effect on": "cell-free assay", "method": "competition with immobilised ligand", "tested at": "0.1 µM", "remaining binding [%]": 98}
{"Structure (SMILES)": "O=C(NCCCN1CCOCC1)c1ccc(Nc2nccc(-c3cc4ccccc4s3)n2)cc1", "target": "ALK C1156Y", "effect on": "binding", "method": "competition with immobilised ligand", "tested at": "1 µM", "remaining binding [%]": 97}
{"Structure (SMILES)": "CC(=O)N1CCC(c2ccc(C(=O)NC3=NCCN3)cc2C(F)(F)F)CC1", "target": "ALK C1156Y", "effect on": "cell-free assay", "method": "competition with immobilised ligand", "tested at": "1 µM", "remaining binding [%]": 100}
{"Structure (SMILES)": "C=CC(=O)N1CCC(C(=O)NCC(=O)N2CCN(c3nc(-c4cnc(N)nc4C(F)F)nc(N4CCOCC4)n3)CC2)CC1", "target": "ALK C1156Y", "effect on": "binding", "method": "competition with immobilised ligand", "tested at": "1 µM", "remaining binding [%]": 91}
{"Structure (SMILES)": "CO[C@H]1CC[C@H](CNc2ccc(S(=O)(=O)NC(=O)c3ccc(N4CCN(CC5=C(c6ccc(Cl)cc6)CC(C)(C)CC5)CC4)cc3Oc3cnc4[nH]ccc4c3)cc2[N+](=O)[O-])CC1", "target": "ALK", "effect on": "cell-free assay", "method": "competition with immobilised ligand", "tested at": "1 µM", "remaining binding [%]": 100}
{"Structure (SMILES)": "F[C@@H]1CCN(c2nccc(-c3cnn4ncccc34)n2)C1", "target": "ALK", "effect on": "binding", "tested at": "1 µM", "remaining binding [%]": 100}
{"Structure (SMILES)": "O=S(=O)(NC1CCC(c2cc(F)ccc2F)(S(=O)(=O)c2ccc(Cl)cc2)CC1)C(F)(F)F (stereo not shown)", "target": "ALK L1196M", "effect on": "cell-free assay", "method": "competition with immobilised ligand", "tested at": "1 µM", "remaining binding [%]": 94}
{"Structure (SMILES)": "C[C@H]1CCN(c2nccc(-c3cnn4ncccc34)n2)C1", "target": "ALK C1156Y", "effect on": "binding", "tested at": "1 µM", "remaining binding [%]": 99}
{"Structure (SMILES)": "O=C(NCc1ncc(C(F)(F)F)cc1Cl)c1ccc2c(c1)C1(CCS(=O)(=O)CC1)[C@H](C1CC1)N2S(=O)(=O)c1ccc(F)cc1", "target": "ALK C1156Y", "effect on": "cell-free assay", "method": "competition with immobilised ligand", "tested at": "1 µM", "remaining binding [%]": 82}
{"Structure (SMILES)": "Cc1cnc(Nc2ccc(C(=O)N3CCC(N4CCCC4)CC3)cc2)nc1-c1cc2ccccc2s1", "target": "ALK C1156Y", "effect on": "binding", "method": "competition with immobilised ligand", "tested at": "1 µM", "remaining binding [%]": 34}
{"Structure (SMILES)": "CNC(=O)[C@@H]1CC[C@@H](n2c(-c3ccc4cnccc4c3)nc3ccc(C(=O)NCc4cccc(C(N)=O)c4)cc32)C1", "target": "ALK L1196M", "effect on": "binding", "method": "competition with immobilised ligand", "tested at": "1 µM", "remaining binding [%]": 100}
{"Structure (SMILES)": "O=C(c1ccc(Nc2nccc(-c3cc4ccccc4s3)n2)cc1)N1CCC(N2CCCC2)CC1", "target": "ALK C1156Y", "effect on": "binding", "method": "competition with immobilised ligand", "tested at": "1 µM", "remaining binding [%]": 77}
{"Structure (SMILES)": "O=C(NC[C@@H]1[C@H]2CN(C(=O)OCc3cc(C(F)(F)F)cc(C(F)(F)F)c3)C[C@@H]12)c1ccc2[nH]nnc2c1", "target": "ALK", "effect on": "cell-free assay", "method": "competition with immobilised ligand", "tested at": "1 µM", "remaining binding [%]": 79}
